Test results reported in ChEMBL document CHEMBL1126647, “Fluorine-18-labeled progestin ketals: synthesis and target tissue uptake selectivity of potential imaging agents for receptor-positive breast tumors” (J Med Chem, 1993).

Key:
Assay type in all cases: functional, tissue-based
[1] = molecular target: T1, Progesterone receptor (Rattus norvegicus) (UniProt Q63449); assay: Tissue distribution in uterus/blood 1 hr after [18F]4 injection into estrogen-primed immature rats at normal dose
T1 sequence (whole entry): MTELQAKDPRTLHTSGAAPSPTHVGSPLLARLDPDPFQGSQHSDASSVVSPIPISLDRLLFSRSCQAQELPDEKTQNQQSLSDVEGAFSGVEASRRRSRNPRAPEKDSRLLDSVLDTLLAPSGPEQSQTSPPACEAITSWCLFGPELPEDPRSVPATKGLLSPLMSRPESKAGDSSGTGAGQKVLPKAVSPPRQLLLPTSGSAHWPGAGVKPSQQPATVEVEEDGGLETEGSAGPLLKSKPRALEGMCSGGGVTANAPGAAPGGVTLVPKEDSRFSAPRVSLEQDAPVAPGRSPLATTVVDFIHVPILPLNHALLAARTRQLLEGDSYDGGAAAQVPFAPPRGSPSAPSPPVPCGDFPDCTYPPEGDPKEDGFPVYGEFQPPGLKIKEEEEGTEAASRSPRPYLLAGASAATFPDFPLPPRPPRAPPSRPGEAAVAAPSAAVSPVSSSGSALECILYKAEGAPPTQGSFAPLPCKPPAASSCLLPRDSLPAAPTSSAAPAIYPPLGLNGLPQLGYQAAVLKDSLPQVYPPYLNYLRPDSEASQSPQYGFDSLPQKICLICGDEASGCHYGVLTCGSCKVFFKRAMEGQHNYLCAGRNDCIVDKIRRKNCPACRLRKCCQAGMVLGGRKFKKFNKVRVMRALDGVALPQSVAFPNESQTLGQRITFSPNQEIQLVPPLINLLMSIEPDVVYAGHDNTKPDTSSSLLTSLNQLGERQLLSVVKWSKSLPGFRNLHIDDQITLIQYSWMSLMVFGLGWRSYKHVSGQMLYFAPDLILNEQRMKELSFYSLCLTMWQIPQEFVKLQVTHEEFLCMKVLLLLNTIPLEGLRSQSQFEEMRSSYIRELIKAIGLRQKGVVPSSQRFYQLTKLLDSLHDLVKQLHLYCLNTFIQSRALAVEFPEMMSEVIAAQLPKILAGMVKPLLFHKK
Method in brief: (§1)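 Female Sprague-Dawley rats, 23 days old, primed with estradiol 5 μg s.c. in 20% ethanol/sunflower oil on two days and used 24 h later. Under ether, they received 51 μCi tracer (30 Ci/mmol) iv via the tail vein in 0.1 mL 10% ethanol/saline. Killed by decapitation at 1 h; tissues weighed and gamma-counted. Results as %ID/g or tissue ratios, mean ± SD, n = 5.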

[2] = molecular target: T1, Progesterone receptor (Rattus norvegicus); assay: Tissue distribution in bone 3 hr after [18F]4 injection into estrogen-primed immature rats; conditions: Bone element
Method in brief: (§2)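 Immature female Sprague-Dawley rats, estradiol-primed (5 μg s.c. in 20% ethanol/sunflower oil, two successive days, used 24 h later). Tracer (30 Ci/mmol) in 10% ethanol/saline was injected iv into the tail vein under ether anesthesia. Animals were decapitated 3 h postinjection; organs weighed and gamma-counted. %ID/g, mean ± SD, n = 5.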

[3] = molecular target: T1, Progesterone receptor (Rattus norvegicus); assay: Tissue distribution in lung 1 hr after [18F]4 injection into estrogen-primed immature rats at low dose
Method in brief: (§3)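 Estrogen-primed immature female Sprague-Dawley rats (estradiol 5 μg s.c. daily ×2, used 24 h later) were given a reduced tracer dose of 30 μCi in 0.04 mL 10% ethanol/saline, tail vein iv, under ether. Decapitated at 1 h; organs weighed and gamma-counted. Results as %ID/g or uterus/tissue ratio, mean ± SD, n = 5.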

[4] = molecular target: T1, Progesterone receptor (Rattus norvegicus); assay: Tissue distribution in brain 1 hr after [18F]-4 injection into estrogen-primed immature rats co-injected with uterine uptake blocker (ORG 2058)
Method in brief: (§4)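 Blocking group: estrogen-primed immature female Sprague-Dawley rats (estradiol 5 μg s.c. ×2 days, used 24 h later). ORG 2058 18 μg was co-injected with the tracer dose iv via tail vein, 0.2 mL injection volume in 10% ethanol/saline. Killed 1 h later; tissues weighed and gamma-counted. Results as %ID/g or ratios, mean ± SD, n = 5.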

[5] = molecular target: T1, Progesterone receptor (Rattus norvegicus); assay: Tissue distribution in liver 1 hr after [18F]4 injection into estrogen-primed immature rats co-injected with uterine uptake blocker (ORG 2058); method in brief: as §4
[6] = molecular target: T1, Progesterone receptor (Rattus norvegicus); assay: Tissue distribution in uterus/muscle 1 hr after [18F]4 injection into estrogen-primed immature rats at normal dose; method in brief: as §1
[7] = molecular target: T1, Progesterone receptor (Rattus norvegicus); assay: Tissue distribution in ovaries 1 hr after [18F]4 injection into estrogen-primed immature rats co-injected with uterine uptake blocker (ORG2058); conditions: Female gonad; method in brief: as §4
[8] = molecular target: T1, Progesterone receptor (Rattus norvegicus); assay: Tissue distribution in uterus 1 hr after [18F]4 injection into estrogen-primed immature rats at normal dose; method in brief: as §1
[9] = molecular target: T1, Progesterone receptor (Rattus norvegicus); assay: Tissue distribution in uterus 3 hr after [18F]4 injection into estrogen-primed immature rats; method in brief: as §2
[10] = molecular target: T1, Progesterone receptor (Rattus norvegicus); assay: Tissue distribution in liver 1 hr after [18F]4 injection into estrogen-primed immature rats at low dose; method in brief: as §3
[11] = molecular target: T1, Progesterone receptor (Rattus norvegicus); assay: Tissue distribution in bone 1 hr after [18F]4 injection into estrogen-primed immature rats at low dose; conditions: Bone element; method in brief: as §3
[12] = molecular target: T1, Progesterone receptor (Rattus norvegicus); assay: Tissue distribution in brain 1 hr after [18F]-4 injection into estrogen-primed immature rats at low dose; method in brief: as §3
[13] = molecular target: T1, Progesterone receptor (Rattus norvegicus); assay: Tissue distribution in kidney 1 hr after [18F]4 injection into estrogen-primed immature rats at normal dose; method in brief: as §1
[14] = molecular target: T1, Progesterone receptor (Rattus norvegicus); assay: Tissue distribution in uterus 1 hr after [18F]-4 injection into estrogen-primed immature rats co-injected with uterin uptake blocker (ORG 2058); method in brief: as §4
[15] = molecular target: T1, Progesterone receptor (Rattus norvegicus); assay: Tissue distribution in bone 1 hr after [18F]4 injection into estrogen-primed immature rats at normal dose; conditions: Bone element; method in brief: as §1
[16] = molecular target: T1, Progesterone receptor (Rattus norvegicus); assay: Tissue distribution in liver 1 hr after [18F]4 injection into estrogen-primed immature rats at normal dose; method in brief: as §1
[17] = molecular target: T1, Progesterone receptor (Rattus norvegicus); assay: Tissue distribution in uterus/muscle 3 hr after [18F]4 injection into estrogen-primed immature rats
Method in brief: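 Immature female Sprague-Dawley rats (23 days old) were primed with 5 μg estradiol in 20% ethanol/sunflower oil s.c. on two successive days and used 24 h after the last injection. The 18F tracer (51 μCi, specific activity 30 Ci/mmol) in 10% ethanol/saline was given iv in the tail vein under ether anesthesia. Rats were decapitated at 3 h, and organs were weighed and gamma counted. Ratio of %ID/g, n = 5.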

[18] = molecular target: T1, Progesterone receptor (Rattus norvegicus); assay: Tissue distribution in muscle 1 hr after [18F]4 injection into estrogen-primed immature rats at low dose; method in brief: as §3
[19] = molecular target: T1, Progesterone receptor (Rattus norvegicus); assay: Tissue distribution in fat 3 hr after [18F]4 injection into estrogen-primed immature rats; conditions: Adipose tissue; method in brief: as §2
[20] = molecular target: T1, Progesterone receptor (Rattus norvegicus); assay: Tissue distribution in lung 1 hr after [18F]4 injection into estrogen-primed immature rats co-injected with uterine uptake blocker (ORG 2058); method in brief: as §4
[21] = molecular target: T1, Progesterone receptor (Rattus norvegicus); assay: Tissue distribution in liver 3 hr after [18F]-4 injection into estrogen-primed immature rats; method in brief: as §2
[22] = molecular target: T1, Progesterone receptor (Rattus norvegicus); assay: Tissue distribution in kidney 1 hr after [18F]4 injection into estrogen-primed immature rats co-injected with uterine uptake blocker ([…]); method in brief: as §4
[23] = molecular target: T1, Progesterone receptor (Rattus norvegicus); assay: Tissue distribution in blood 1 hr after [18F]4 injection into estrogen-primed immature rats at low dose; method in brief: as §3
[24] = molecular target: T1, Progesterone receptor (Rattus norvegicus); assay: Tissue distribution in brain 3 hr after [18F]4 injection into estrogen-primed immature rats; method in brief: as §2
[25] = molecular target: T1, Progesterone receptor (Rattus norvegicus); assay: Tissue distribution in fat 1 hr after [18F]4 injection into estrogen-primed immature rats at normal dose; conditions: Adipose tissue; method in brief: as §1

| SMILES | uterus/blood ratio [1] | Injected dose/g [2] | Injected dose/g [3] | Injected dose/g [4] | Injected dose/g [5] | uterus/muscle ratio [6] | Injected dose/g [7] | Injected dose/g [8] | Injected dose/g [9] | Injected dose/g [10] | Injected dose/g [11] | Injected dose/g [12] | Injected dose/g [13] | Injected dose/g [14] | Injected dose/g [15] | Injected dose/g [16] | uterus/muscle ratio [17] | Injected dose/g [18] | Injected dose/g [19] | Injected dose/g [20] | further results |
| --- | --- | --- | --- | --- | --- | --- | --- | --- | --- | --- | --- | --- | --- | --- | --- | --- | --- | --- | --- | --- | --- |
| C[C@@]1(c2ccc(F)cc2)O[C@@H]2CC3C4CCC5=CC(=O)CC[C@@H]5C4CC[C@]3(C)[C@]2(C(=O)CO)O1 (stereo not given in full) | 14 | 0.64% | 0.72% | 0.28% | 3.56% | 8.2 | 1.37% | 3.65% | 3.86% | 3.93% | 0.68% | 0.39% | 1.42% | 0.86% | 0.62% | 4.25% | 27.9 | 0.464% | 1.64% | 0.54% | Injected dose/g [21]: 1.36%; Injected dose/g [22]: 1.28%; Injected dose/g [23]: 0.28%; Injected dose/g [24]: 0.06%; Injected dose/g [25]: 3.53% |
| CC(=O)[C@@]12O[C@](C)(c3ccc(F)cc3)O[C@@H]1CC1C3CCC4=CC(=O)CC[C@]4(C)C3CC[C@@]12C (stereo not given in full) | 6.59 | 1.69% | 1.46% | 0.55% | 3.16% | 3.85 | 2.29% | 3.08% | 2.13% | 3.62% | 1.77% | 0.57% | 2.18% | 1.27% | 1.76% | 3.41% | 4.61 | 0.82% | 5.06% | 1.26% | Injected dose/g [21]: 1.93%; Injected dose/g [22]: 2.18%; Injected dose/g [23]: 0.52%; Injected dose/g [24]: 0.2%; Injected dose/g [25]: 5.76% |
